Measured values reported in article PMC7115421 (European Journal of Medicinal Chemistry, 2009).

Columns and labels:
[1] = system: MCF7 breast cancer cell line; test: SRB cytotoxicity assay, MCF7; type: cell-based, human
Outline: (§1)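 Cells grown in RPMI 1640 with 10% FBS and 2 mM L-glutamine at 37 °C, 5% CO2. 5000–10,000 cells/well seeded 24 h before dosing. Seven concentrations from 2–10-fold serial dilutions; medium with matched DMSO as control. After 48 h: TCA fixation (60 min, 4 °C), 0.4% SRB, Tris solubilisation, absorbance 515–564 nm. Growth = (Ti−Tz)/(C−Tz)×100. GI50 from variable-slope sigmoidal fit; triplicates, ≥3 experiments.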

[2] = system: MDA-MB231 breast cancer cell line; test: SRB cytotoxicity assay, MDA-MB231; type: cell-based; settings: Homo sapiens
Outline: as §1

[3] = system: MDA-MB468 breast cancer cell line; test: SRB cytotoxicity assay, MDA-MB468; type: cell-based; settings: Homo sapiens
Outline: as §1

[4] = system: 184B5 immortalized breast cell line; test: SRB cytotoxicity assay, 184B5 non-cancer cells; type: cell-based, human; settings: for killing of 184B5 non-cancer cells (in words): combined with constant amount of Akt inhibitors 7–10 (0.04, 0.4, 3.5, 0.5 μM)
[5] = system: MDA-MB468, MDA-MB231 and MCF7 breast cancer cell lines; test: SRB cytotoxicity assay, three breast cancer cell lines together; type: cell-based, human; settings: for sensitization of cell killing by PI3K-Akt inhibitors (in words): in combination with GI20 doses of PI3K-Akt inhibitors, three breast cancer cell lines
Outline: (§2)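 Cells plated at 5000–10,000/well and held 24 h at 37 °C, 5% CO2; time-zero wells TCA-fixed. Test compound from DMSO stock, seven concentrations (2–10-fold dilutions), 48 h; DMSO-matched medium control. Cold TCA fixation (10% final), 60 min, 4 °C; 0.4% SRB stain; Tris base solubilisation; A515–564 nm. Growth % = (Ti−Tz)/(C−Tz)×100; GI values from variable-slope sigmoidal fit; triplicates, ≥3 independent experiments.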

[6] = system: MDA-MB468, MDA-MB231, MCF7 and 184B5; test: SRB cytotoxicity assay, all four cell lines together; type: cell-based, human; settings: for cytotoxicity (in words) on the four cell lines: PI3K-Akt inhibitor alone; for average GI20 values on the four cell lines: average over MDA-MB468, MDA-MB231, MCF7, 184B5
Outline: as §2

Question: Which results are given for `CCN(CC)CCCC(C)Nc1ccnc2cc(Cl)ccc12` (centres unmarked) [Compound 1, Chloroquine diphosphate]?
Answer: IC50 ([1]; Homo sapiens, MCF7): 38.4 µM; GI50 ([1]; Homo sapiens, MCF7, 48 h): 38.4 ± 1.2 µM; IC50 ([2]; MDA-MB-231): 22.5 µM; GI50 ([2]; MDA-MB-231, 48 h): 22.5 ± 1.44 µM; IC50 ([3]; MDA-MB-468): 28.6 µM; GI50 ([3]; MDA-MB-468, 48 h): 28.6 ± 1.25 µM; IC50 ([4]; Homo sapiens, 184B5): 76.1 µM; GI50 ([5]; Homo sapiens, read-out: GI50 on the cancer cell lines (range)): 22.5 to 38.4 µM

Question: With `CCCCNc1ccnc2cc(Cl)ccc12` [Compound 2, Butyl-(7-chloro-quinolin-4-yl)-amine] as the molecule, how does the “killing of 184B5 non-cancer cells (in words)” value [4] read?
Answer: effectively killed

Question: What about the “sensitization of cell killing by PI3K-Akt inhibitors (in words)” value [5] of the same molecule?
Answer: generally not effective sensitizers

Question: Which results are given for `CCCCNc1ccnc2cc(F)ccc12` [Compound 3, Butyl-(7-fluoro-quinolin-4-yl)-amine]?
Answer: killing of 184B5 non-cancer cells (in words) [4]: effectively killed; sensitization of cell killing by PI3K-Akt inhibitors (in words) [5]: generally not effective sensitizers

Question: With `CN(C)CCNc1ccnc2cc(Cl)ccc12` [Compound 4, N′-(7-Chloro-quinolin-4-yl)-N,N-dimethyl-ethane-1,2-diamine] as the molecule, how does the “sensitization of cell killing by PI3K-Akt inhibitors (in words)” value [5] read?
Answer: substantial enhancement of cell killing

Question: For `CN(C)CCNc1ccnc2cc(F)ccc12` [Compound 5, N′-(7-Fluoro-quinolin-4-yl)-N,N-dimethyl-ethane-1,2-diamine], which “sensitization of cell killing by PI3K-Akt inhibitors (in words)” value [5] is on record?
Answer: substantial enhancement of cell killing

Question: How did the “sensitization of cell killing by PI3K-Akt inhibitors (in words)” value [5] turn out when `COc1ccc2c(NCCN(C)C)ccnc2c1` [Compound 6, N′-(7-Methoxy-quinolin-4-yl)-N,N-dimethyl-ethane-1,2-diamine] was run?
Answer: not very effective

Question: `CC[n+]1c(C=CN(C)c2ccccc2)n(-c2ccccc2)c2ccc(-c3nc4ccccc4s3)cc21.[I-]` [Compound 7, 6-Benzothiazol-2-yl-1-ethyl-2-[2-(methyl-phenyl-amino)-vinyl]-3-phenyl-3H-benzoimidazol-1-ium Iodide] was tested. Which “cytotoxicity (in words) on the four cell lines” value [6] did it give?
Answer: the most cytotoxic

Question: What about the “average GI20 values on the four cell lines” value [6] of the same molecule?
Answer: 0.04 µM

Question: For `O=c1[nH]c2ccccc2n1C1CCN(Cc2ccc(-c3nc4cc5nc[nH]c5cc4nc3-c3ccccc3)cc2)CC1` [Compound 8, 1-{1-[4-(7-Phenyl-1H-imidazo[4,5-g]quinoxalin-6-yl)-benzyl]-piperidin-4-yl}-1,3-dihydro-benzoimidazol-2-one], which “cell killing (in words) of MCF7” value ([1]; PI3K-Akt inhibitor alone, not other cells examined) is on record?
Answer: killed MCF7 cells effectively

Question: For `CCN(CC)CCCCN1c2ccccc2OC2C=CC(Cl)=CC21.Cl` (centres unmarked) [Compound 9, [4-(2-chloro-4a,10a-dihydro-phenoxazin-10-yl)-butyl]-diethyl-amine hydrochloride], which “cytotoxicity (in words) on the four cell lines” value [6] is on record?
Answer: only week cytotoxicity

Question: With `O=c1cc(N2CCOCC2)oc2c(-c3ccccc3)cccc12` [Compound 10, 2-Morpholin-4-yl-8-phenyl-chromen-4-one] as the molecule, how does the “average GI20 values on the four cell lines” value [6] read?
Answer: 0.52 µM
